Assay results collected from several papers.
RPS6KA5: Ribosomal protein S6 kinase alpha-5 (RPS6KA5, Homo sapiens, UniProt O75582)
RPS6KA5 N-terminal kinase domain: Ribosomal protein S6 kinase alpha-5, N-terminal kinase domain (RPS6KA5, Homo sapiens, UniProt O75582)
RPS6KA5 C-terminal kinase domain: Ribosomal protein S6 kinase alpha-5, C-terminal kinase domain (RPS6KA5, Homo sapiens, UniProt O75582)

| Compound | target | effect on | mode | technique | tested at | quantity | result |
| --- | --- | --- | --- | --- | --- | --- | --- |
| C#Cc1n[nH]c2c(-c3cn([C@@H](C)c4ccccc4)c(=O)[nH]c3=O)cc(F)cc12 | RPS6KA5 | enzyme activity | inhibitor |  | 0.1 µM | inhibition | -1.9% |
| Cn1cncc1[C@@](O)(COc1ccc(C#N)cc1-c1ccc(OC(F)(F)F)cc1)c1ccc(C#N)cc1 | RPS6KA5 N-terminal kinase domain | cell-free assay |  | competition with immobilised ligand | 1 µM | remaining binding | 88% |
| CC(C)(C)c1cc(C=C(C#N)C#N)cc(Br)c1O | RPS6KA5 | enzyme activity | inhibitor |  | 0.5 µM | remaining activity | 108% |
| N#CC1(c2ccccn2)CCN(Cc2cc(C(=O)O)c(=O)n3ccccc23)CC1 | RPS6KA5 C-terminal kinase domain | cell-free assay |  | competition with immobilised ligand | 1 µM | remaining binding | 83% |
| Cc1nn(C)cc1-c1nc2c(N3CCN(Cc4ccc(Cl)cc4)CC3)c(Cl)cnc2[nH]1 | RPS6KA5 C-terminal kinase domain | binding |  | competition with immobilised ligand | 1 µM | remaining binding | 100% |
| Nc1ncc(-c2nc(N3CCOCC3)nc(N3CCOCC3)n2)c(C(F)F)n1 | RPS6KA5 N-terminal kinase domain | binding |  | competition with immobilised ligand | 10 µM | remaining binding | 88% |
| Cn1cc(-c2cccc(N3CCc4c(sc5c4CC(C)(C)C5)C3=O)c2CO)cc(Nc2ccncn2)c1=O | RPS6KA5 | enzyme activity | inhibitor |  | 1 µM | inhibition | 2% |
| C#Cc1n[nH]c2c(-c3cn([C@@H](C)c4ccccn4)c(=O)[nH]c3=O)cc(F)cc12 | RPS6KA5 | enzyme activity | inhibitor |  | 0.1 µM | inhibition | 2% |
| Cn1cc(-c2cc(F)cc(N3CCn4c(cc5c4CCCC5)C3=O)c2CO)cc(Nc2ccc(N3CCN(C4COC4)CC3)cn2)c1=O | RPS6KA5 | enzyme activity | inhibitor |  | 0.1 µM | inhibition | 13% |
| O=c1[nH]c2ccccc2n1C1CCN(Cc2ccc(-c3[nH]c4cc5ncnc5cc4nc3-c3ccccc3)cc2)CC1 | RPS6KA5 | cell-free assay |  |  | 0.5 µM | remaining signal | 103% |
